# ChEMBL document CHEMBL3400092 (2015)
# Calls of active or inactive are those of the source. No cut-off for these calls is given here.
# Test system: CL1-5
# Assay: Reduction in total wild type EGFR levels in gefinitib-insensitive and 24 hrs serum starved human CL1-5 cells at 10 uM pre-incubated for 1 hr before EGF stimulation for 30 mins by Western blot method
# Format: functional
# Conditions: not given
# Summary of the method: (§1)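 Cells in RPMI-1640 with 10% FBS were plated at 1×10^6 per 10-cm dish, cultured overnight, then kept serum-free for 24 h. They were pre-treated with 10 μM compound for 1 h, serum-free, then stimulated with EGF 20 ng/mL (20 min in methods, 30 min in legend). Whole-cell lysates, 40 μg/lane, were run on 10% SDS-PAGE, blotted to PVDF, probed for pan-EGFR and pEGFR (Tyr1068), and detected by ECL.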
row,Compound,inhibition
1,CCOC(=O)CCCOc1ccc(/C=C/C(=O)/C=C(O)/C=C/c2ccc(OCCCC(=O)OCC)c(OC)c2)cc1OC,inactive
2,COc1cc(/C=C/C(=O)/C=C(O)/C=C/c2ccc(OCCCC(=O)O)c(OC)c2)ccc1OCCCC(=O)O,inactive
3,COc1cc(/C=C/C(O)=C/C(=O)/C=C/c2ccc(OC)c(OC)c2)ccc1O,Active
4,COc1cc(/C=C/C(O)=C/C(=O)/C=C/c2ccc(O)cc2)ccc1O,inactive
5,COc1cc(/C=C/C(=O)/C(CCC(=O)O)=C(O)/C=C/c2ccc(O)c(O)c2)ccc1O,inactive
6,COc1ccc(/C=C/C(=O)/C=C(O)/C=C/c2ccc(OC)c(OC)c2)cc1OC,Active
7,CCOC(=O)CCCOc1ccc(/C=C/C(=O)/C(CCC(=O)OCC)=C(O)/C=C/c2ccc(OCCCC(=O)OCC)c(OC)c2)cc1OC,inactive
8,COc1ccc(CCC(=O)CC(O)CCc2ccc(OC)c(OC)c2)cc1OC (configuration not stated),inactive
9,COc1ccc(/C=C/C(=O)/C(C)=C(O)/C=C/c2ccc(OC)c(OC)c2)cc1OC,Active
10,CCOC(=O)CC/C(C(=O)/C=C/c1ccc(OC)c(OC)c1)=C(O)\C=C\c1ccc(OC)c(OC)c1,inactive
11,CCOC(=O)CC/C(C(=O)/C=C/c1ccc(OC)c(OC)c1)=C(O)\C=C\c1ccc(O)c(OC)c1,Active
12,CCOC(=O)CC/C(C(=O)/C=C/c1ccc(O)c(O)c1)=C(O)\C=C\c1ccc(O)c(O)c1,Active
13,COc1cc(/C=C/C(=O)/C(CCC(=O)O)=C(O)/C=C/c2ccc(OCCCC(=O)O)c(OC)c2)ccc1OCCCC(=O)O,inactive
14,COc1ccc(/C=C/C(=O)/C=C(O)/C=C/c2ccc(OC)c(OC)c2OC)c(OC)c1OC,Active
15,COc1cc(OC)c(OC)cc1/C=C/C(O)=C/C(=O)/C=C/c1ccc(OC)c(OC)c1,Active
16,COc1cc(/C=C/C(=O)CC(=O)/C=C/c2ccc(O)c(OC)c2)ccc1O,Active
17,CCOC(=O)CC/C(C(=O)/C=C/c1cc(O)c(OC)c(OC)c1)=C(O)\C=C\c1cc(O)c(OC)c(OC)c1,inactive
18,CCOC(=O)/C=C/C(C(=O)/C=C/c1ccc(O)c(OC)c1)=C(O)\C=C\c1ccc(O)c(OC)c1,inactive
19,O=C(/C=C(O)/C=C/c1ccc(O)c(O)c1)/C=C/c1ccc(O)c(O)c1,Active

# Test system: NCI-H1975
# Assay: Reduction in total EGFR L858R and T790M mutant levels in gefinitib-resistant and 24 hrs serum starved human NCI-H1975 cells at 10 uM pre-incubated for 1 hr before EGF stimulation for 30 mins by Western blot method
# Format: functional, cell-based
# Conditions: not given
# Summary of the method: as §1
row,Compound,inhibition
1,CCOC(=O)CCCOc1ccc(/C=C/C(=O)/C=C(O)/C=C/c2ccc(OCCCC(=O)OCC)c(OC)c2)cc1OC,inactive
2,COc1cc(/C=C/C(=O)/C=C(O)/C=C/c2ccc(OCCCC(=O)O)c(OC)c2)ccc1OCCCC(=O)O,inactive
3,COc1cc(/C=C/C(O)=C/C(=O)/C=C/c2ccc(OC)c(OC)c2)ccc1O,Active
4,COc1cc(/C=C/C(O)=C/C(=O)/C=C/c2ccc(O)cc2)ccc1O,inactive
5,COc1cc(/C=C/C(=O)/C(CCC(=O)O)=C(O)/C=C/c2ccc(O)c(O)c2)ccc1O,inactive
6,COc1ccc(/C=C/C(=O)/C=C(O)/C=C/c2ccc(OC)c(OC)c2)cc1OC,Active
7,CCOC(=O)CCCOc1ccc(/C=C/C(=O)/C(CCC(=O)OCC)=C(O)/C=C/c2ccc(OCCCC(=O)OCC)c(OC)c2)cc1OC,inactive
8,COc1ccc(CCC(=O)CC(O)CCc2ccc(OC)c(OC)c2)cc1OC (configuration not stated),inactive
9,COc1ccc(/C=C/C(=O)/C(C)=C(O)/C=C/c2ccc(OC)c(OC)c2)cc1OC,Active
10,CCOC(=O)CC/C(C(=O)/C=C/c1ccc(OC)c(OC)c1)=C(O)\C=C\c1ccc(OC)c(OC)c1,inactive
11,CCOC(=O)CC/C(C(=O)/C=C/c1ccc(OC)c(OC)c1)=C(O)\C=C\c1ccc(O)c(OC)c1,Active
12,CCOC(=O)CC/C(C(=O)/C=C/c1ccc(O)c(O)c1)=C(O)\C=C\c1ccc(O)c(O)c1,inactive
13,COc1cc(/C=C/C(=O)/C(CCC(=O)O)=C(O)/C=C/c2ccc(OCCCC(=O)O)c(OC)c2)ccc1OCCCC(=O)O,inactive
14,COc1ccc(/C=C/C(=O)/C=C(O)/C=C/c2ccc(OC)c(OC)c2OC)c(OC)c1OC,Active
15,COc1cc(OC)c(OC)cc1/C=C/C(O)=C/C(=O)/C=C/c1ccc(OC)c(OC)c1,Active
16,COc1cc(/C=C/C(=O)CC(=O)/C=C/c2ccc(O)c(OC)c2)ccc1O,Active
17,CCOC(=O)/C=C/C(C(=O)/C=C/c1ccc(O)c(OC)c1)=C(O)\C=C\c1ccc(O)c(OC)c1,inactive
18,O=C(/C=C(O)/C=C/c1ccc(O)c(O)c1)/C=C/c1ccc(O)c(O)c1,inactive

# Test system: not listed separately
# Assay: (§2) Cytoprotective activity against 40 uM gefitinib-induced cytotoxicity in rat IEC-18 cells assessed as restoration of cell viability at 5 uM incubated for 24 hrs by MTT assay
# Format: functional
# Conditions: not given
# Summary of the method: (§3)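 IEC-18 rat intestinal epithelial cells, kept in DMEM with 10% FBS, were seeded at 5×10^3 cells/well and co-treated with compound and gefitinib for 24 h. Stocks were in DMSO, with final DMSO below 0.1%. MTT (0.5 mg/mL) was added for 1.5 h, then DMSO, and absorbance was read at 570 nm. Viability was expressed as proliferative index (%) relative to untreated cells (100%). Triplicate; Student t-test.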
row,Compound,Activity
1,O=C(/C=C(O)/C=C/c1ccc(O)c(O)c1)/C=C/c1ccc(O)c(O)c1,<=80%

# Test system: IEC-18
# Assay: as §2
# Format: functional
# Conditions: not given
# Summary of the method: as §3
row,Compound,Activity
1,COc1cc(/C=C/C(O)=C/C(=O)/C=C/c2ccc(OC)c(OC)c2)ccc1O,Active
2,COc1ccc(/C=C/C(=O)/C=C(O)/C=C/c2ccc(OC)c(OC)c2)cc1OC,Active
3,COc1cc(/C=C/C(=O)CC(=O)/C=C/c2ccc(O)c(OC)c2)ccc1O,Active

# Biological target: Epidermal growth factor receptor (Homo sapiens) (UniProt P00533)
# Sequence (P00533 whole entry): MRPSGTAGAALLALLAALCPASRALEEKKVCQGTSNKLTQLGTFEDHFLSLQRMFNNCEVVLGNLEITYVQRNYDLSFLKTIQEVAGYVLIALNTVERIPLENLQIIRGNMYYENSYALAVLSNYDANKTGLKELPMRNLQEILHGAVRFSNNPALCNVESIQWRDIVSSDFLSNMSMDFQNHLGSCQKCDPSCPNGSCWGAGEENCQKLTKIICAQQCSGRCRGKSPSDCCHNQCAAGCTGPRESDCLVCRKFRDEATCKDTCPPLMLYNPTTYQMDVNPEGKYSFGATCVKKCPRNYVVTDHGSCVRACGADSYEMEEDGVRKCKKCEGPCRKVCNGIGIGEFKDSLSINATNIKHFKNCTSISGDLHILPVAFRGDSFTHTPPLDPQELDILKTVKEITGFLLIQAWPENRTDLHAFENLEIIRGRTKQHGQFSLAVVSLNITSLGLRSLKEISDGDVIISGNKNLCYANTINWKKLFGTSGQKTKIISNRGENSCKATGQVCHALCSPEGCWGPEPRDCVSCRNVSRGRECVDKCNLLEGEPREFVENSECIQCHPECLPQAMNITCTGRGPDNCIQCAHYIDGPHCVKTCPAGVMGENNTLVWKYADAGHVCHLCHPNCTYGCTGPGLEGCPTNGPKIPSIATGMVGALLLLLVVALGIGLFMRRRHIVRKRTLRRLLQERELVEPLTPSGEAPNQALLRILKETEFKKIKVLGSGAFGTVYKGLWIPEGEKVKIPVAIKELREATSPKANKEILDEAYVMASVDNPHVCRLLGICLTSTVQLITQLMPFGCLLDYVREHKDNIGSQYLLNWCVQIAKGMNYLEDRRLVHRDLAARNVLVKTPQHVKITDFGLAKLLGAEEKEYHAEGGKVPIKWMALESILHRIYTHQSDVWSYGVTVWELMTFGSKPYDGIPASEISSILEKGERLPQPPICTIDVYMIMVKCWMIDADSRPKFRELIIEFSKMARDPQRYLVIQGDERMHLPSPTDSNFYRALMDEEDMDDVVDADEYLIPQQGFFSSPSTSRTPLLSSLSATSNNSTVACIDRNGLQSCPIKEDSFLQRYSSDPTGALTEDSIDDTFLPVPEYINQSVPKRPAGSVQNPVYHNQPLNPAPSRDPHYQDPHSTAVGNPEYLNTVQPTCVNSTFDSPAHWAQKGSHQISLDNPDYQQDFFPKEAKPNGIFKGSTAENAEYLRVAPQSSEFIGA
# Conditions: CL1-5, at 10 µM
row,Compound,inhibition
1,COc1cc(/C=C/C(=O)/C=C(O)/C=C/c2ccc(OCCCC(=O)O)c(OC)c2)ccc1OCCCC(=O)O,inactive
2,COc1cc(/C=C/C(O)=C/C(=O)/C=C/c2ccc(O)cc2)ccc1O,inactive
3,COc1cc(/C=C/C(=O)/C(CCC(=O)O)=C(O)/C=C/c2ccc(O)c(O)c2)ccc1O,inactive
4,COc1ccc(CCC(=O)CC(O)CCc2ccc(OC)c(OC)c2)cc1OC (configuration not stated),inactive
5,COc1ccc(/C=C/C(=O)/C=C(O)/C=C/c2ccc(OC)c(OC)c2OC)c(OC)c1OC,Active
6,COc1cc(OC)c(OC)cc1/C=C/C(O)=C/C(=O)/C=C/c1ccc(OC)c(OC)c1,Active
7,CCOC(=O)/C=C/C(C(=O)/C=C/c1ccc(O)c(OC)c1)=C(O)\C=C\c1ccc(O)c(OC)c1,inactive
8,O=C(/C=C(O)/C=C/c1ccc(O)c(O)c1)/C=C/c1ccc(O)c(O)c1,Active

# Next, values leading:
row,inhibition,Compound
1,inactive,CCOC(=O)CCCOc1ccc(/C=C/C(=O)/C=C(O)/C=C/c2ccc(OCCCC(=O)OCC)c(OC)c2)cc1OC
2,Active,COc1cc(/C=C/C(O)=C/C(=O)/C=C/c2ccc(OC)c(OC)c2)ccc1O
3,Active,COc1ccc(/C=C/C(=O)/C=C(O)/C=C/c2ccc(OC)c(OC)c2)cc1OC
4,inactive,CCOC(=O)CCCOc1ccc(/C=C/C(=O)/C(CCC(=O)OCC)=C(O)/C=C/c2ccc(OCCCC(=O)OCC)c(OC)c2)cc1OC
5,Active,COc1ccc(/C=C/C(=O)/C(C)=C(O)/C=C/c2ccc(OC)c(OC)c2)cc1OC
6,inactive,CCOC(=O)CC/C(C(=O)/C=C/c1ccc(OC)c(OC)c1)=C(O)\C=C\c1ccc(OC)c(OC)c1
7,Active,CCOC(=O)CC/C(C(=O)/C=C/c1ccc(OC)c(OC)c1)=C(O)\C=C\c1ccc(O)c(OC)c1
8,Active,CCOC(=O)CC/C(C(=O)/C=C/c1ccc(O)c(O)c1)=C(O)\C=C\c1ccc(O)c(O)c1
9,inactive,COc1cc(/C=C/C(=O)/C(CCC(=O)O)=C(O)/C=C/c2ccc(OCCCC(=O)O)c(OC)c2)ccc1OCCCC(=O)O
10,Active,CCOC(=O)CC/C(C(=O)/C=C/c1cc(O)c(OC)c(OC)c1)=C(O)\C=C\c1cc(O)c(OC)c(OC)c1

# Test system: Epidermal growth factor receptor (Homo sapiens), P00533 [L858R,T790M]
# Sequence (P00533 whole entry T790M/L858R, looked up): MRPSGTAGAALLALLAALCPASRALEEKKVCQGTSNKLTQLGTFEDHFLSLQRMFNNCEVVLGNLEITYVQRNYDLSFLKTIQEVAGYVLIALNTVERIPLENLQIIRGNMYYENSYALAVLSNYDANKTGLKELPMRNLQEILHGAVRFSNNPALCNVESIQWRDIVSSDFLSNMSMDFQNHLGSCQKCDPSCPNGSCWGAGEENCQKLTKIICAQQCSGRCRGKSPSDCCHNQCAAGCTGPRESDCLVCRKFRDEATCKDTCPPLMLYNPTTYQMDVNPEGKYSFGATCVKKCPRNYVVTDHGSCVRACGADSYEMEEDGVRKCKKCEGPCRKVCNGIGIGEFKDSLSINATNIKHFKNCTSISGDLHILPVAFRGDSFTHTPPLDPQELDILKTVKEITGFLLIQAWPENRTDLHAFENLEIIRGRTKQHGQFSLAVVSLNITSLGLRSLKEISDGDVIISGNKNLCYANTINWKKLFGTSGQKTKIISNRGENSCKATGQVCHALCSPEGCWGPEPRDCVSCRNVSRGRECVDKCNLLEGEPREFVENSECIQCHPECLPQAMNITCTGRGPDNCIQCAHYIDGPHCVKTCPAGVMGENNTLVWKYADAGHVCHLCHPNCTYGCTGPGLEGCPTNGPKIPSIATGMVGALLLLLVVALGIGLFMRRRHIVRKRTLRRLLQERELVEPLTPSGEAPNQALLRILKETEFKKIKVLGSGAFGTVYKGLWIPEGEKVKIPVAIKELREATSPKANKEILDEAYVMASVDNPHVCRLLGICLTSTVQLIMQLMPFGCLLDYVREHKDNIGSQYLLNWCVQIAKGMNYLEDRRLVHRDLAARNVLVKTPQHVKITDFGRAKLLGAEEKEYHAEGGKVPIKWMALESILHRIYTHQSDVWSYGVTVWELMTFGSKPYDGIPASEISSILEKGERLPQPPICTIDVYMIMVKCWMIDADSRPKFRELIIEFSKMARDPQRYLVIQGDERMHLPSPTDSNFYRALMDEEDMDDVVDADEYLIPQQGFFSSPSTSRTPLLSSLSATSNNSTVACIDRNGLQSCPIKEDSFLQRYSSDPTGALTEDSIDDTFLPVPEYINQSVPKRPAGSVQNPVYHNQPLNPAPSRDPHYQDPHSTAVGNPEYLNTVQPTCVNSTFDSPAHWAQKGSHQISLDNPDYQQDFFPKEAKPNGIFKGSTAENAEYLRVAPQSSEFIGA
# Conditions: NCI-H1975, at 10 µM
row,Compound,inhibition
1,COc1cc(/C=C/C(=O)/C=C(O)/C=C/c2ccc(OCCCC(=O)O)c(OC)c2)ccc1OCCCC(=O)O,inactive
2,COc1cc(/C=C/C(O)=C/C(=O)/C=C/c2ccc(O)cc2)ccc1O,inactive
3,COc1cc(/C=C/C(=O)/C(CCC(=O)O)=C(O)/C=C/c2ccc(O)c(O)c2)ccc1O,inactive
4,COc1ccc(CCC(=O)CC(O)CCc2ccc(OC)c(OC)c2)cc1OC (configuration not stated),inactive
5,COc1ccc(/C=C/C(=O)/C=C(O)/C=C/c2ccc(OC)c(OC)c2OC)c(OC)c1OC,Active
6,COc1cc(OC)c(OC)cc1/C=C/C(O)=C/C(=O)/C=C/c1ccc(OC)c(OC)c1,Active
7,CCOC(=O)/C=C/C(C(=O)/C=C/c1ccc(O)c(OC)c1)=C(O)\C=C\c1ccc(O)c(OC)c1,inactive
8,O=C(/C=C(O)/C=C/c1ccc(O)c(O)c1)/C=C/c1ccc(O)c(O)c1,Active

# Results, then the compound that gave them:
row,inhibition,Compound
1,inactive,CCOC(=O)CCCOc1ccc(/C=C/C(=O)/C=C(O)/C=C/c2ccc(OCCCC(=O)OCC)c(OC)c2)cc1OC
2,Active,COc1cc(/C=C/C(O)=C/C(=O)/C=C/c2ccc(OC)c(OC)c2)ccc1O
3,Active,COc1ccc(/C=C/C(=O)/C=C(O)/C=C/c2ccc(OC)c(OC)c2)cc1OC
4,inactive,CCOC(=O)CCCOc1ccc(/C=C/C(=O)/C(CCC(=O)OCC)=C(O)/C=C/c2ccc(OCCCC(=O)OCC)c(OC)c2)cc1OC
5,Active,COc1ccc(/C=C/C(=O)/C(C)=C(O)/C=C/c2ccc(OC)c(OC)c2)cc1OC
6,inactive,CCOC(=O)CC/C(C(=O)/C=C/c1ccc(OC)c(OC)c1)=C(O)\C=C\c1ccc(OC)c(OC)c1
7,Active,CCOC(=O)CC/C(C(=O)/C=C/c1ccc(OC)c(OC)c1)=C(O)\C=C\c1ccc(O)c(OC)c1
8,inactive,CCOC(=O)CC/C(C(=O)/C=C/c1ccc(O)c(O)c1)=C(O)\C=C\c1ccc(O)c(O)c1
9,inactive,COc1cc(/C=C/C(=O)/C(CCC(=O)O)=C(O)/C=C/c2ccc(OCCCC(=O)O)c(OC)c2)ccc1OCCCC(=O)O
10,Active,CCOC(=O)CC/C(C(=O)/C=C/c1cc(O)c(OC)c(OC)c1)=C(O)\C=C\c1cc(O)c(OC)c(OC)c1
